Assay results taken from PMC2782447 (Apoptosis : an international journal on programmed cell …, 2008).
The star is where a group is joined. pNA = O=[N+]([O-])c1ccc(N*)cc1

What was measured:
caspase-7 [1] = biological target: T1, caspase-7 (Homo sapiens, UniProt P55210); experiment: Crystal structure of caspase-7/LDESD; format: binding; details: crystal structure caspase-7/LDESD, 2.45 Å, PDB 3EDR
T1 sequence (P55210 24-198 limits assumed): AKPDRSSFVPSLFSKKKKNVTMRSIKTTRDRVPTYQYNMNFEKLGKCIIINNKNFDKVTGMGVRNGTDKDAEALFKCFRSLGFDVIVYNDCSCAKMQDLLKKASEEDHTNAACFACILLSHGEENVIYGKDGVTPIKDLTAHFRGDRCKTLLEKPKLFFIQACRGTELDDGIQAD
T1 sequence (P55210 207-303 limits assumed): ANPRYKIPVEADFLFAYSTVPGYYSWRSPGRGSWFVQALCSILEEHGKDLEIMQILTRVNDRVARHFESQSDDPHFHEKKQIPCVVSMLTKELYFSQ

caspase-3 [2] = biological target: T2, caspase-3 (Homo sapiens, UniProt P42574); experiment: Crystal structure of caspase-3/LDESD; format: binding; details: crystal structure caspase-3/LDESD, 1.61 Å, PDB 3EDQ
T2 sequence (P42574 29-175 limits assumed): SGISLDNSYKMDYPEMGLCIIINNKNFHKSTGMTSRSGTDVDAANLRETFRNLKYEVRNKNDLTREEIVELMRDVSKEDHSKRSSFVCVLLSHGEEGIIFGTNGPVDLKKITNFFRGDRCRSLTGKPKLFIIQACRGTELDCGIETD
T2 sequence (P42574 176-277 limits assumed): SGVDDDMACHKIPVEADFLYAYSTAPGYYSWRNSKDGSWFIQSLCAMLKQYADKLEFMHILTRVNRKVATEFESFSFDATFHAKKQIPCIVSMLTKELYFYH

caspase-3 [3] = biological target: T2, caspase-3; experiment: Colorimetric substrate hydrolysis by caspase-3; format: biochemical; details: for Relative kcat/Km (relative activity): relative to DEVD = 100%, caspase-3, pH 7.5
caspase-7 [4] = biological target: T1, caspase-7; experiment: Colorimetric substrate hydrolysis by caspase-7; format: biochemical; details: relative to DEVD = 100%; caspase-7, pH 7.5
caspase-8 = caspase-8 (Homo sapiens, UniProt Q14790); experiment: Colorimetric substrate hydrolysis by caspase-8; format: biochemical; details: relative to DEVD = 100%; caspase-8, pH 7.5
caspase-6 = biological target: T3, caspase-6 (Homo sapiens, UniProt P55212); experiment: Colorimetric substrate hydrolysis by caspase-6; format: biochemical; details: for kcat/Km: 50 mM HEPES, pH 7.25, 100 mM NaCl, 10% sucrose, 0.1% CHAPS, 405 nm, triplicate; for Relative kcat/Km (relative activity): relative to DEVD = 100%
T3 sequence (P55212 25-179 limits assumed): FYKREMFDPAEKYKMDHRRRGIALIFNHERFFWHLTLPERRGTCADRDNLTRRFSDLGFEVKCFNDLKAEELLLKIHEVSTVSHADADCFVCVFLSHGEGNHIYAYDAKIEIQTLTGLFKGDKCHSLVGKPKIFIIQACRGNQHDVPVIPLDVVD
T3 sequence (P55212 194-293 limits assumed): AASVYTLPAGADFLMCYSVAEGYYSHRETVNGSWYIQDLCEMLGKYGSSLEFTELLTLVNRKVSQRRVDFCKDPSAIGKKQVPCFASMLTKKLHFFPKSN
Method in brief: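 It was purified by Ni-NTA and S-100 gel filtration and self-processed into active subunits. Assays used 50 mM HEPES pH 7.25, 100 mM NaCl, 10% sucrose, 0.1% CHAPS, with pNA substrates at varied concentrations, A405, in triplicate.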

caspase-8, sequence (Q14790 217-374 limits assumed): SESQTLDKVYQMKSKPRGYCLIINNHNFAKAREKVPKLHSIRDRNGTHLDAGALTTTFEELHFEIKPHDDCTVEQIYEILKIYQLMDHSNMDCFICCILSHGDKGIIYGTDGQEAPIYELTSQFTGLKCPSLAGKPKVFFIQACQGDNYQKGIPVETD
caspase-8, sequence (Q14790 385-479 limits assumed): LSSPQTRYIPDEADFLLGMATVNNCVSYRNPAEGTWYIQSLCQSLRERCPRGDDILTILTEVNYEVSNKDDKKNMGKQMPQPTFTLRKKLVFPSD

Row | kcat/Km fold higher than DEVD (caspase-6; LEHD versus DEVD, caspase-6, pH 7.25) | Substance | covalent binding mode (active site cysteine with aldehyde) (caspase-7 [1]) | covalent binding mode (active site cysteine with aldehyde) (caspase-3 [2]) | increased hydrolysis relative to DEVD (caspase-3 [3]; caspase-3, increase over DEVD) | Relative kcat/Km (relative activity) (caspase-3 [3]) | Relative kcat/Km (relative activity) (caspase-7 [4]) | Relative kcat/Km (relative activity) (caspase-8) | kcat/Km (caspase-6) | Relative kcat/Km (relative activity) (caspase-6; caspase-6, pH 7.25) | activity of QDEVD compared with DEVD, in words (caspase-3 [3]; caspase-3) | substrate preference, in words (caspase-6; caspase-6, polar P5)
1 | – | Ac-LDESD-aldehyde | forms a hemithioacetal bond with the aldehyde group of the inhibitor | forms a hemithioacetal bond with the aldehyde group of the inhibitor | – | – | – | – | – | – | – | –
2 | – | Ac-LDEVD-pNA | – | – | 50% | 146% | 56% | 20% | 0.068±0.01 min^−1μM^−1 | 118% | – | –
3 | – | Ac-QDEVD-pNA | – | – | – | 85% | 67% | 18% | 0.086±0.01 min^−1μM^−1 | 148% | the activity was similar for the tetrapeptide DEVD and the pentapeptide QDEVD | preference for polar P5 in QDEVD
4 | 3 fold | LEHD | – | – | – | – | – | – | 0.19 min^−1μM^−1 | – | – | –
